In brackets after ≈: the same amount, converted by molar mass. Activity calls are given as the source filed them. The calls are words filed in the database; no cut-off is given here.

From ChEMBL document CHEMBL3259528, “Exploring 5-nitrofuran derivatives against nosocomial pathogens: synthesis, antimicrobial activity and chemometric analysis” (2014) come the findings set out here.

The test system of test [1] is Klebsiella pneumoniae. The experiment in a line: Antimicrobial activity against Klebsiella pneumoniae ATCC 700603 at 128 uM after 24 to 48 hrs by two-fold broth microdilution method. The class given is functional, organism-based. The gist of the method:
(§1)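 Antibacterial microdilution in CAMH, inoculum 0.5 McFarland diluted in saline/CAMH, 35 °C for 18 h, with further reads at 24 and 48 h. Activity is scored at the maximum tested concentration, 128 µM. Triplicate.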
(In broth dilution the organism is exposed to a series of concentrations in liquid medium.)

The subject of test [2] is Staphylococcus aureus. In words: Antimicrobial activity against Staphylococcus aureus ATCC 29213 after 18 hrs by modified broth microdilution method. The class given is functional. The gist of the method: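 PGI90, the concentration giving 90% growth inhibition, fitted with an exponential growth curve from at least seven concentrations of the MIC assay. Inhibition % = [(Ac − Ap)/Ac] × 100 from A620 of drug-free control versus drug-treated culture. Checked by a modified broth microdilution (Phase 2).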

The test system of test [3] is Escherichia coli. In words: Antimicrobial activity against Escherichia coli ATCC 25922 at 128 uM after 24 to 48 hrs by two-fold broth microdilution method. It is filed as functional, organism-based. The method, boiled down:
as §1

Test [4] concerns Enterococcus faecalis. The experiment in a line: Antimicrobial activity against Enterococcus faecalis ATCC 29212 at 128 uM after 24 to 48 hrs by two-fold broth microdilution method. The class given is functional, organism-based. The method, boiled down:
as §1

In test [5] the test system is Serratia marcescens. In words: Antimicrobial activity against Serratia marcescens ATCC 14576 at 128 uM after 24 to 48 hrs by two-fold broth microdilution method. It is filed as functional, organism-based. The method, boiled down:
as §1

The subject of test [6] is Enterobacter cloacae. The experiment in a line: Antimicrobial activity against Enterobacter cloacae ATCC 23355 at 128 uM after 24 to 48 hrs by two-fold broth microdilution method. The class given is functional, organism-based. The gist of the method:
as §1

The subject of test [7] is Staphylococcus aureus. In words: Antimicrobial activity against Staphylococcus aureus ATCC 29213 after 24 to 48 hrs by two-fold broth microdilution method. The class given is functional.
Test [8] has as its system Staphylococcus aureus. In words: Antimicrobial activity against multidrug-resistant Staphylococcus aureus VISA3 […] by two-fold broth microdilution method. It is filed as functional.
Test [9] concerns Candida albicans. The experiment in a line: Antimicrobial activity against Candida albicans ATCC 537Y at 64 uM after 48 hrs by two-fold broth microdilution method. The class given is functional, organism-based. The gist of the method:
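Single top concentration of the antifungal microdilution: RPMI 1640, inoculum 0.5 McFarland diluted in saline/RPMI, 35 °C for 48 h. Activity is judged at the highest tested level, 64 µM. Run in triplicate.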

In test [10] the test system is Staphylococcus aureus. In words: Antimicrobial activity against Staphylococcus aureus ATCC 29213 at 128 uM after 24 to 48 hrs by two-fold broth microdilution method. The class given is functional, organism-based. The gist of the method: as §1
In test [11] the test system is Enterobacter cloacae. The experiment in a line: Antimicrobial activity against Enterobacter cloacae ATCC 23355 after 24 to 48 hrs by two-fold broth microdilution method. It is filed as functional.
Test [12] concerns Klebsiella pneumoniae. In words: Antimicrobial activity against Klebsiella pneumoniae ATCC 700603 after 24 to 48 hrs by two-fold broth microdilution method. The class given is functional. The gist of the method: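 Two-fold serial dilutions in cation-adjusted Mueller–Hinton broth per CLSI M100-S2. Stocks in DMSO/CAMH 1:10 v/v. Range 2.0–128 µM. Inoculum set to 0.5 McFarland, then diluted in saline and CAMH. Incubated at 35 °C for 18 h. MIC is the lowest concentration with no visible growth. Plates also read at 24 and 48 h as sterility control. Triplicate.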

The test system of test [13] is Enterococcus faecalis. In words: Antimicrobial activity against Enterococcus faecalis ATCC 29212 after 24 to 48 hrs by two-fold broth microdilution method. It is filed as functional.
Test [14] has as its system Escherichia coli. In words: Antimicrobial activity against Escherichia coli ATCC 25922 after 24 to 48 hrs by two-fold broth microdilution method. The class given is functional.
The subject of test [15] is Serratia marcescens. In words: Antimicrobial activity against Serratia marcescens ATCC 14576 after 24 to 48 hrs by two-fold broth microdilution method. The class given is functional.
Test [16] has as its system Candida albicans. In words: Antimicrobial activity against Candida albicans ATCC 537Y after 48 hrs by two-fold broth microdilution method. It is filed as functional. The gist of the method:
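Two-fold serial dilutions in RPMI 1640 per CLSI M27-A2. Stocks in DMSO/RPMI 1:20 v/v. Test range 1.0–64 µM. Inoculum set to 0.5 McFarland, then diluted in saline and RPMI 1640. Plates held at 35 °C for 48 h. MIC is the lowest concentration giving prominent growth reduction. Run in triplicate.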

Broadly, the MIC is the lowest concentration found to suppress growth. Lower therefore signals a more susceptible organism. In general, MIC90 refers to an inhibitory concentration at the 90% level, which refers to growth in some studies and to a panel of isolates in others. Read a high MIC90 as lower susceptibility. As to `O=C(N/N=C/c1ccc([N+](=O)[O-])o1)c1ccc(I)cc1`, the outcome in the test with Klebsiella pneumoniae [1], with Escherichia coli [3], in the test on Enterococcus faecalis [4], in the test with Serratia marcescens [5], in the test with Enterobacter cloacae [6] and in the test on Candida albicans [9] was inactive. Also, the “log(1/MIC>90)” value in the test on Staphylococcus aureus [2] is 5.56. Moreover, the minimal inhibitory concentration (MIC) against Staphylococcus aureus [7] and in the test on Staphylococcus aureus [8] was 2 µM (≈ 0.77 µg/mL) each time. For the same molecule, the MIC90 in the test on Staphylococcus aureus [7] was determined as 2.78 µM (≈ 1.07 µg/mL).
As for `CC(=O)N1N=C(c2ccc(C(C)(C)C)cc2)OC1c1ccc([N+](=O)[O-])o1` (centres undefined), the outcome with Klebsiella pneumoniae [1], with Escherichia coli [3], in the test with Enterococcus faecalis [4], with Serratia marcescens [5], with Enterobacter cloacae [6] and in the test with Staphylococcus aureus [10] was inactive. Moreover, the result with Candida albicans [9] was inactive.
On to `C[C@H]1COc2c(N3CCN(C)CC3)c(F)cc3c(=O)c(C(=O)O)cn1c23` [LEVOFLOXACIN], for which the MIC against Enterobacter cloacae [11], in the test on Klebsiella pneumoniae [12], against Staphylococcus aureus [7], in the test on Enterococcus faecalis [13], against Escherichia coli [14] and in the test on Serratia marcescens [15] was less than 20 µM in each case.
For `O=C(N/N=C/c1ccc([N+](=O)[O-])o1)c1ccc([N+](=O)[O-])cc1`, the outcome in the test with Klebsiella pneumoniae [1], in the test with Escherichia coli [3], in the test with Enterococcus faecalis [4], with Serratia marcescens [5], in the test on Enterobacter cloacae [6] and with Candida albicans [9] was inactive. Moreover, the “log(1/MIC>90)” value in the test on Staphylococcus aureus [2] stood at 5.48. The values for the MIC against Staphylococcus aureus [7] and in the test with Staphylococcus aureus [8] were 2 µM (≈ 0.608 µg/mL) and 4 µM (≈ 1.22 µg/mL), respectively. In the test on Staphylococcus aureus [7], this molecule yielded an MIC90 of 3 µM (≈ 0.913 µg/mL).
Turning to `CCCc1ccc(C(=O)N/N=C/c2ccc([N+](=O)[O-])o2)cc1`, the “log(1/MIC>90)” value in the test on Staphylococcus aureus [2] was 5.59. The MIC was 32 µM (≈ 9.64 µg/mL) in the test on Candida albicans [16]; 64 µM (≈ 19.3 µg/mL) in the test on Klebsiella pneumoniae [12]; 2 µM (≈ 0.603 µg/mL) with Staphylococcus aureus [7]; 64 µM (≈ 19.3 µg/mL) against Enterococcus faecalis [13]; 64 µM (≈ 19.3 µg/mL) against Escherichia coli [14]; 2 µM (≈ 0.603 µg/mL) in the test on Staphylococcus aureus [8]. Also, inhibition of growth against Serratia marcescens [15] (MIC) required 64 µM (≈ 19.3 µg/mL). For the same molecule, the MIC90 with Candida albicans [16] is 42.1 µM (≈ 12.7 µg/mL); in the test on Enterobacter cloacae [11], 69.8 µM (≈ 21 µg/mL); against Klebsiella pneumoniae [12], 74.8 µM (≈ 22.5 µg/mL); in the test with Staphylococcus aureus [7], 2.56 µM (≈ 0.771 µg/mL); in the test with Enterococcus faecalis [13], 73.2 µM (≈ 22.1 µg/mL); in the test with Escherichia coli [14], 69.8 µM (≈ 21 µg/mL). In the test with Serratia marcescens [15], this molecule showed an MIC90 of 66.3 µM (≈ 20 µg/mL).
For the molecule `NS(=O)(=O)c1ccc(C(=O)N/N=C/c2ccc([N+](=O)[O-])o2)cc1`, the result with Klebsiella pneumoniae [1], in the test on Escherichia coli [3], in the test with Enterococcus faecalis [4], in the test on Serratia marcescens [5], in the test with Enterobacter cloacae [6] and in the test with Candida albicans [9] was inactive. The “log(1/MIC>90)” value in the test with Staphylococcus aureus [2] was determined as 5.08. This molecule yielded an MIC with Staphylococcus aureus [7] of 4 µM (≈ 1.35 µg/mL). The molecule also had an MIC90 in the test on Staphylococcus aureus [7] of 8.34 µM (≈ 2.82 µg/mL).
As to `CCCOc1ccc(C(=O)N/N=C/c2ccc([N+](=O)[O-])o2)cc1`, the “log(1/MIC>90)” value in the test on Staphylococcus aureus [2] is 5.61. Also, the MIC with Candida albicans [16] was 32 µM (≈ 10.2 µg/mL); against Klebsiella pneumoniae [12], 64 µM (≈ 20.3 µg/mL); against Staphylococcus aureus [7], 2 µM (≈ 0.635 µg/mL); against Enterococcus faecalis [13], 64 µM (≈ 20.3 µg/mL); against Escherichia coli [14], 64 µM (≈ 20.3 µg/mL); against Staphylococcus aureus [8], 4 µM (≈ 1.27 µg/mL). This molecule also showed an MIC with Serratia marcescens [15] of 64 µM (≈ 20.3 µg/mL). Besides, the MIC90 is 40.8 µM (≈ 12.9 µg/mL) against Candida albicans [16]; 69.8 µM (≈ 22.2 µg/mL) against Enterobacter cloacae [11]; 71.5 µM (≈ 22.7 µg/mL) against Klebsiella pneumoniae [12]; 2.47 µM (≈ 0.784 µg/mL) in the test with Staphylococcus aureus [7]; 73.5 µM (≈ 23.3 µg/mL) against Enterococcus faecalis [13]; 65.8 µM (≈ 20.9 µg/mL) in the test with Escherichia coli [14]. For the same molecule, in the test with Serratia marcescens [15], the MIC90 is 66.7 µM (≈ 21.2 µg/mL).
With `CCCOc1ccc(C2=NN(C(C)=O)C(c3ccc([N+](=O)[O-])o3)O2)cc1` (centres undefined), the outcome in the test on Klebsiella pneumoniae [1], in the test on Escherichia coli [3], with Enterococcus faecalis [4], with Serratia marcescens [5], in the test with Enterobacter cloacae [6] and in the test with Staphylococcus aureus [10] was inactive. The outcome in the test with Candida albicans [9] was inactive.
